Results taken from ChEMBL document CHEMBL1144401, “Combination of molecular modeling, site-directed mutagenesis, and SAR studies to delineate the binding site of pyridopyrimidine antagonists on the human CCK1 receptor” (J Med Chem, 2005).

Columns and labels:
[1] = biological target: Cholecystokinin receptor type A (Homo sapiens, UniProt P32238, I329A); assay: Inhibition of CCK-induced inositol phosphate in Cos-7 cells expressing mutant CCK1R (I329A); format: functional, cell-based
Method in brief: (§1)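 Mutant human CCK1R cDNAs were made by site-directed mutagenesis in pRFENeo and sequence-verified. COS-7 cells were transfected by DEAE-dextran. Cells were [3H]inositol-labelled overnight, then LiCl-preincubated and incubated 60 min at 37 °C in pH 7.45 PI buffer with CCK and varying antagonist. Dowex-separated inositol phosphates were counted. IC50 given as mean ± SEM; Fmut = IC50(mutant)/IC50(wild type).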

[2] = biological target: Cholecystokinin receptor type A (Homo sapiens, UniProt P32238, I329F); assay: Inhibition of CCK-Induced inositol phosphate in Cos-7 cells expressing mutant CCK1R (I329F); format: functional, cell-based; method in brief: as §1
[3] = biological target: Cholecystokinin receptor type A (Homo sapiens, UniProt P32238, I352A); assay: Inhibition of CCK-Induced inositol phosphate in Cos-7 cells expressing mutant CCK1R (I352A); format: functional, cell-based; method in brief: as §1
[4] = biological target: Cholecystokinin receptor type A (Homo sapiens, UniProt P32238, M195L); assay: Inhibition of CCK-Induced inositol phosphate in Cos-7 cells expressing mutant CCK1R (M195L); format: functional, cell-based; method in brief: as §1
[5] = biological target: Cholecystokinin receptor type A (Homo sapiens, UniProt P32238, R197M); assay: Inhibition of CCK-Induced inositol phosphate in Cos-7 cells expressing mutant CCK1R (R197M); format: functional, cell-based; method in brief: as §1
[6] = biological target: Cholecystokinin receptor type A (Homo sapiens, UniProt P32238, R336M); assay: Inhibition of CCK-Induced inositol phosphate in Cos-7 cells expressing mutant CCK1R (R336M); format: functional, cell-based; method in brief: as §1
[7] = biological target: Cholecystokinin receptor type A (Homo sapiens, UniProt P32238, S342A); assay: Inhibition of CCK-Induced inositol phosphate in Cos-7 cells expressing mutant CCK1R (S342A); format: functional, cell-based; method in brief: as §1
[8] = biological target: Cholecystokinin receptor type A (Homo sapiens, UniProt P32238, S348A); assay: Inhibition of CCK-Induced inositol phosphate in Cos-7 cells expressing mutant CCK1R (S348A); format: functional, cell-based; method in brief: as §1
[9] = biological target: Cholecystokinin receptor type A (Homo sapiens, UniProt P32238, T117A); assay: Inhibition of CCK-Induced inositol phosphate in Cos-7 cells expressing mutant CCK1R (T117A); format: functional, cell-based; method in brief: as §1
[10] = biological target: T1, Cholecystokinin receptor type A (Homo sapiens, UniProt P32238); assay: Inhibition of CCK-Induced inositol phosphate production in Cos-7 cells expressing human CCK1R; format: functional, cell-based
T1 sequence (P32238 whole entry): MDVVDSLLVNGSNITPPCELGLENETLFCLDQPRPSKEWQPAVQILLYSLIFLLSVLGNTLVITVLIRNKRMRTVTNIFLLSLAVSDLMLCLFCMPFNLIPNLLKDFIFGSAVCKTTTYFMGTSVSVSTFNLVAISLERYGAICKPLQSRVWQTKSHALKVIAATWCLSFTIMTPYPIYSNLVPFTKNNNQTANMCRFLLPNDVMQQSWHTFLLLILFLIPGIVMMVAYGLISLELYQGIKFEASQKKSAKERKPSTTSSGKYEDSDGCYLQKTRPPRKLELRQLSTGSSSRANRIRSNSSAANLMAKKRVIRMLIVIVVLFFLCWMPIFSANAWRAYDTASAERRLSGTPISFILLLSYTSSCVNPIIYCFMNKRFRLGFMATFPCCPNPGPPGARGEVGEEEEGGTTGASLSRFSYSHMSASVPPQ

[11] = biological target: T2, Cholecystokinin receptor type A (Rattus norvegicus, UniProt P30551); assay: Inhibition of 71 pM [125I]BH-(Thr,Nle)CCK-9 binding to rat cholecystokinin 1 receptor
T2 sequence (P30551 whole entry): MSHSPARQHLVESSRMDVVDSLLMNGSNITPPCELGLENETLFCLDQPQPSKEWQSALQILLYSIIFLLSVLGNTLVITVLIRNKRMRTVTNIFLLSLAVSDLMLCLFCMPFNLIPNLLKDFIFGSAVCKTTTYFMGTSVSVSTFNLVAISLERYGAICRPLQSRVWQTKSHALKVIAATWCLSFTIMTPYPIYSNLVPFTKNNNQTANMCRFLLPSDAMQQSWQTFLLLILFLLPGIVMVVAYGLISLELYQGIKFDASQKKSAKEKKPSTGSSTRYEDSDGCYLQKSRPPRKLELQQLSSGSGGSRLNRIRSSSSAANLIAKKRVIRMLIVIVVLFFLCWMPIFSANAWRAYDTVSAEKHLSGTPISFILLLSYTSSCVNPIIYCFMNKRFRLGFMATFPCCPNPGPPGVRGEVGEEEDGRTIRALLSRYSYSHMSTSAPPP

[12] = biological target: T1, Cholecystokinin receptor type A; assay: Inhibition of CCK binding to Cos-7 cells expressing human cholecystokinin 1 receptor; format: cell-based
Method in brief: (§2)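 COS-7 cells were grown in DMEM with 5% FCS and transiently transfected by DEAE-dextran with 2 µg/plate of human CCK1R or CCK2R cDNA (from pancreas or gallbladder). About 24 h after replating, cells were incubated 60 min at 37 °C in DMEM with 0.1% BSA and 71 pM [125I]BH-(Thr,Nle)CCK-9 plus competitor. Nonspecific binding used 1 µM. IC50 given as mean ± SEM, 3–6 experiments.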

[13] = biological target: T3, Gastrin/cholecystokinin type B receptor (Homo sapiens, UniProt P32239); assay: Inhibition of CCK binding to Cos-7 cells expressing human cholecystokinin 2 receptor; format: cell-based; method in brief: as §2
T3 sequence (P32239 whole entry): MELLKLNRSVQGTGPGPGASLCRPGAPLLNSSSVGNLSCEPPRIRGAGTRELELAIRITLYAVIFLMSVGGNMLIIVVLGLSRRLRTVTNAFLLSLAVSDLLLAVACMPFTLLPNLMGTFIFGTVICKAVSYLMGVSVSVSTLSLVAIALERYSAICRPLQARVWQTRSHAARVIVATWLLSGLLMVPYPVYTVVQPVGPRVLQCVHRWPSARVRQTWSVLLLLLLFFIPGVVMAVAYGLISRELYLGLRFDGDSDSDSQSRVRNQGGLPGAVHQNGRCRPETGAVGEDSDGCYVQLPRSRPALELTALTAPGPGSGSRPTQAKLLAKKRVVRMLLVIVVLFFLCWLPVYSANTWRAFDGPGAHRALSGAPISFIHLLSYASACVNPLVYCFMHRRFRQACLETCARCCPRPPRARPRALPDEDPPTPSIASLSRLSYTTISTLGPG

[14] = biological target: Cholecystokinin receptor type A (Homo sapiens, UniProt P32238, F107A); assay: Inhibition of CCK-induced inositol phosphate in Cos-7 cells expressing mutant CCK1R (F107A); format: functional, cell-based; method in brief: as §1
[15] = test system: Cholecystokinin receptor type A (Homo sapiens), P32238 [UNDEFINED MUTATION]
[16] = test system: Cholecystokinin receptor type A (Homo sapiens), P32238 [UNDEFINED MUTATION]; remark: listed apart in the source
[17] = test system: Cholecystokinin receptor type A (Homo sapiens), P32238 [UNDEFINED MUTATION]; remark: listed apart in the source
[18] = test system: Cholecystokinin receptor type A (Homo sapiens), P32238 [UNDEFINED MUTATION]; remark: listed apart in the source
[19] = test system: Cholecystokinin receptor type A (Homo sapiens), P32238 [UNDEFINED MUTATION]; remark: listed apart in the source
[20] = test system: Cholecystokinin receptor type A (Homo sapiens), P32238 [UNDEFINED MUTATION]; remark: listed apart in the source
[21] = test system: Cholecystokinin receptor type A (Homo sapiens), P32238 [UNDEFINED MUTATION]; remark: listed apart in the source
[22] = test system: Cholecystokinin receptor type A (Homo sapiens), P32238 [UNDEFINED MUTATION]; remark: listed apart in the source
[23] = test system: Cholecystokinin receptor type A (Homo sapiens), P32238 [UNDEFINED MUTATION]; remark: listed apart in the source
[24] = test system: Cholecystokinin receptor type A (Homo sapiens), P32238 [UNDEFINED MUTATION]; remark: listed apart in the source
[25] = biological target: T4, Gastrin/cholecystokinin type B receptor (Rattus norvegicus, UniProt P30553); assay: Inhibition of 71 pM [125I]BH-(Thr,Nle)CCK-9 binding to rat cholecystokinin 2 receptor
T4 sequence (P30553 whole entry): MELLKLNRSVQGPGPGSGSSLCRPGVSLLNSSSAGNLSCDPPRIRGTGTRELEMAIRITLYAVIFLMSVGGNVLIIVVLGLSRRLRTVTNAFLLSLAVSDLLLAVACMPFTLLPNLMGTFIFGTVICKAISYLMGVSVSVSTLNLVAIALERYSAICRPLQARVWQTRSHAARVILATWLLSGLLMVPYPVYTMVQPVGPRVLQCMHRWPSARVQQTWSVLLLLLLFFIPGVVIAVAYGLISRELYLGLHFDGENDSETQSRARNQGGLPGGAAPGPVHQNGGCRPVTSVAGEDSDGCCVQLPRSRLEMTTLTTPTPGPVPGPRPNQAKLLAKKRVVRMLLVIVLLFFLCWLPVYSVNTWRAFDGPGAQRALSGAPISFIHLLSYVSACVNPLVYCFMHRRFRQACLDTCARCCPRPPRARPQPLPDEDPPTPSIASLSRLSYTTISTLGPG

Chain of Cholecystokinin receptor type A (Homo sapiens, UniProt P32238, S348A) (P32238 whole entry S348A): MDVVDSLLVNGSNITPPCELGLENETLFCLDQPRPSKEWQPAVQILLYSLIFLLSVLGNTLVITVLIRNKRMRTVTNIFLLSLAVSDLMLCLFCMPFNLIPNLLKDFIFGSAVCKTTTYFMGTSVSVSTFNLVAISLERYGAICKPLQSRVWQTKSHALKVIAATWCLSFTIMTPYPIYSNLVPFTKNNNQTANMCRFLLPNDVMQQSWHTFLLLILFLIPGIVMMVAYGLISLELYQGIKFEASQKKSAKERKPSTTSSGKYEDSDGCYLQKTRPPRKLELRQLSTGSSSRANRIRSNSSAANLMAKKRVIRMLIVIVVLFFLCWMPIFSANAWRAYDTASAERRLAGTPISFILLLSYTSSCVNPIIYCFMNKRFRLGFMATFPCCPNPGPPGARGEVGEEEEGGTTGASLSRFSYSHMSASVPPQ
Chain of Cholecystokinin receptor type A (Homo sapiens, UniProt P32238, R336M) (P32238 whole entry R336M): as the sequence (P32238 whole entry S348A) above, with R336M, A348S counted along it
Chain of Cholecystokinin receptor type A (Homo sapiens, UniProt P32238, S342A) (P32238 whole entry S342A): as the sequence (P32238 whole entry S348A) above, with S342A, A348S counted along it
Chain of Cholecystokinin receptor type A (Homo sapiens, UniProt P32238, T117A) (P32238 whole entry T117A): as the sequence (P32238 whole entry S348A) above, with T117A, A348S counted along it
Chain of Cholecystokinin receptor type A (Homo sapiens, UniProt P32238, F107A) (P32238 whole entry F107A): as the sequence (P32238 whole entry S348A) above, with F107A, A348S counted along it
Chain of Cholecystokinin receptor type A (Homo sapiens, UniProt P32238, I329A) (P32238 whole entry I329A): as the sequence (P32238 whole entry S348A) above, with I329A, A348S counted along it
Chain of Cholecystokinin receptor type A (Homo sapiens, UniProt P32238, I329F) (P32238 whole entry I329F): as the sequence (P32238 whole entry S348A) above, with I329F, A348S counted along it
Chain of Cholecystokinin receptor type A (Homo sapiens, UniProt P32238, R197M) (P32238 whole entry R197M): as the sequence (P32238 whole entry S348A) above, with R197M, A348S counted along it
Chain of Cholecystokinin receptor type A (Homo sapiens, UniProt P32238, I352A) (P32238 whole entry I352A): as the sequence (P32238 whole entry S348A) above, with A348S, I352A counted along it
Chain of Cholecystokinin receptor type A (Homo sapiens, UniProt P32238, M195L) (P32238 whole entry M195L): as the sequence (P32238 whole entry S348A) above, with M195L, A348S counted along it

IC50 [1] [µM]	IC50 [2] [µM]	IC50 [3] [µM]	IC50 [4] [µM]	IC50 [5] [µM]	IC50 [6] [µM]	IC50 [7] [µM]	IC50 [8] [µM]	IC50 [9] [µM]	IC50 [10] [µM]	IC50 [12] [µM]	IC50 [13] [µM]	IC50 [14] [µM]	Fmut [15]	Fmut [16]	Fmut [17]	Fmut [18]	Fmut [19]	Fmut [20]	Fmut [21]	further results	Structure (SMILES)
0.0093	0.801	0.227	0.0052	0.0089	0.582	0.0079	0.0036	0.0249	0.0088	0.0021	> 10	0.0268	3	1	90.8	21.2	0.2	0.9	40.1	IC50 [11]: 0.00059 µM; Fmut [22]: 0.7; Fmut [23]: 0.5; Fmut [24]: 2	CC(C)(C)OC(=O)N[C@@H](Cc1c[nH]c2ccccc12)C(=O)N[C@@H]1CCCN2C(=O)N(c3cccc4ccccc34)C(=O)C[C@@H]12
									20.9	6.85	6.02										CC(C)(C)OC(=O)N[C@@H](Cc1c[nH]c2ccccc12)C(=O)N[C@H]1CCCN2C(=O)N(Cc3ccccc3)C(=O)C[C@@H]12
1.11	0.514	2.29	0.0352	0.023	4.86	0.0332	0.0366	0.0716	0.0358	0.0052	> 10	0.0233	0.7	30.8	14.3	65.5	0.4	0.7	125	Fmut [22]: 0.8; Fmut [23]: 1.2; Fmut [24]: 1.9	CC(C)(C)OC(=O)N[C@@H](Cc1c[nH]c2ccccc12)C(=O)N[C@@H]1CCCN2C(=O)N(c3ccccc3)C(=O)C[C@@H]12
0.129	0.183	0.831	0.0058	0.0118	2.06	0.0275	0.0057	0.0284	0.0073	0.0038	> 10	0.0315	4.6	6.6	24.9	61.6	0.3	0.4	138	Fmut [22]: 0.8; Fmut [23]: 0.2; Fmut [24]: 1.6	CC(C)(C)OC(=O)N[C@@H](Cc1c[nH]c2ccccc12)C(=O)N[C@@H]1CCCN2C(S)N(Cc3ccccc3)C(=O)C[C@@H]12 (some centres undefined)
																				IC50 [25]: > 10 µM	CC(C)(C)OC(=O)N[C@@H](Cc1c[nH]c2ccccc12)C(=O)N[C@@H]1CCCN2C(=O)N(Cc3ccccc3)C(=O)C[C@@H]12 [IQM-95333]
